Laboratory results published in ChEMBL document CHEMBL2331117 (J Med Chem, 2013).
In brackets after ≈: the same amount, converted by molar mass.

Experiments:
Cytochrome P450 2C9 = Cytochrome P450 2C9 (Homo sapiens, UniProt P11712); experiment: Inhibition of CYP2C9 (unknown origin); format: ADME
Cytochrome P450 2D6 = Cytochrome P450 2D6 (Homo sapiens, UniProt P10635); experiment: Inhibition of CYP2D6 (unknown origin); format: ADME
Cytochrome P450 3A4 = Cytochrome P450 3A4 (Homo sapiens, UniProt P08684); experiment: Inhibition of CYP3A4 (unknown origin); format: ADME
Cytochrome P450 2C8 = molecular target: T1, Cytochrome P450 2C8 (Homo sapiens, UniProt P10632); experiment: Inhibition of CYP2C8 (unknown origin); format: ADME
T1 sequence (P10632 whole entry): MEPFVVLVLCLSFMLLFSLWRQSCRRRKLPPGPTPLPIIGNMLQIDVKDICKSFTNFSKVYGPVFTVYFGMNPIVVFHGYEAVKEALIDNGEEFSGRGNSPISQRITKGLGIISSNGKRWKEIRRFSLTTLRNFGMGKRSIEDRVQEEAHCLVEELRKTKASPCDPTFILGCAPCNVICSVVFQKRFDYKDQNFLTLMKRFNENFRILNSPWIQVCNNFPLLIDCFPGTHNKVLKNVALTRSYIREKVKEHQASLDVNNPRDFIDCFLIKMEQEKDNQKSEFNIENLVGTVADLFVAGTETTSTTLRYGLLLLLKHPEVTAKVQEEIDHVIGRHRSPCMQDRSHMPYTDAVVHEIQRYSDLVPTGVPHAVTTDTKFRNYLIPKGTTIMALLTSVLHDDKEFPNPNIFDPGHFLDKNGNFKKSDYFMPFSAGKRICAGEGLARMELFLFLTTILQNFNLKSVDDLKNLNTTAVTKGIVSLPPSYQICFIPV

[1] = Apparent permeability across MDCK cells; format: ADME, cell-based, Canis lupus familiaris; settings: dog
[2] = Metabolic stability in mouse liver microsomes after 30 mins; format: ADME, Microsome; settings: read-out: Stability
[3] = Inhibition of mTORC2-mediated phosphorylation of AKT at serine 473 in human PC3 cells after 2 hrs and 50 mins by ELISA; format: cell-based; settings: PC-3
Outline: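 Compound in 0.3% DMSO was added for 2 h 50 min, followed by 10 min stimulation with 20 ng/mL EGF. After formaldehyde fixation, pAKT (S473) and total AKT were detected by chemiluminescent cell ELISA. IC50 came from pAKT normalized to total AKT, relative to DMSO control. Mean, n ≥ 2.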

[4] = Inhibition of mTORC1-mediated phosphorylation of S6 at serine 240/244 in human PC3 cells after 3 hrs by ELISA; format: cell-based; settings: PC-3, 3 h
[5] = molecular target: Phosphatidylinositol 4,5-bisphosphate 3-kinase catalytic subunit alpha isoform (Homo sapiens, UniProt P42336); experiment: Inhibition of PI3Kalpha (unknown origin) using PIP2 as substrate after 2 hrs by luminescence assay
[6] = Inhibition of mTORC1 (unknown origin)-mediated 4EBP1 phosphorylation after 120 mins by ELISA; parameters: species or system Homo sapiens
[7] = Plasma concentration in mouse at 100 mg/kg, po after 4 hrs; format: ADME, organism-based; parameters: dose 100 mg/kg, route oral
[8] = Plasma concentration in mouse at 100 mg/kg, po after 1 hr; format: ADME, organism-based; parameters: dose 100 mg/kg, route oral
[9] = Kinetic solubility of the compound; format: physicochemical; settings: read-out: Kinetic_solubility
Homo sapiens = species on record: Homo sapiens; experiment: Selectivity ratio of IC50 for PI3Kalpha (unknown origin) to IC50 for mTOR (unknown origin)

Sequence of Phosphatidylinositol 4,5-bisphosphate 3-kinase catalytic subunit alpha isoform (P42336 whole entry, canonical isoform): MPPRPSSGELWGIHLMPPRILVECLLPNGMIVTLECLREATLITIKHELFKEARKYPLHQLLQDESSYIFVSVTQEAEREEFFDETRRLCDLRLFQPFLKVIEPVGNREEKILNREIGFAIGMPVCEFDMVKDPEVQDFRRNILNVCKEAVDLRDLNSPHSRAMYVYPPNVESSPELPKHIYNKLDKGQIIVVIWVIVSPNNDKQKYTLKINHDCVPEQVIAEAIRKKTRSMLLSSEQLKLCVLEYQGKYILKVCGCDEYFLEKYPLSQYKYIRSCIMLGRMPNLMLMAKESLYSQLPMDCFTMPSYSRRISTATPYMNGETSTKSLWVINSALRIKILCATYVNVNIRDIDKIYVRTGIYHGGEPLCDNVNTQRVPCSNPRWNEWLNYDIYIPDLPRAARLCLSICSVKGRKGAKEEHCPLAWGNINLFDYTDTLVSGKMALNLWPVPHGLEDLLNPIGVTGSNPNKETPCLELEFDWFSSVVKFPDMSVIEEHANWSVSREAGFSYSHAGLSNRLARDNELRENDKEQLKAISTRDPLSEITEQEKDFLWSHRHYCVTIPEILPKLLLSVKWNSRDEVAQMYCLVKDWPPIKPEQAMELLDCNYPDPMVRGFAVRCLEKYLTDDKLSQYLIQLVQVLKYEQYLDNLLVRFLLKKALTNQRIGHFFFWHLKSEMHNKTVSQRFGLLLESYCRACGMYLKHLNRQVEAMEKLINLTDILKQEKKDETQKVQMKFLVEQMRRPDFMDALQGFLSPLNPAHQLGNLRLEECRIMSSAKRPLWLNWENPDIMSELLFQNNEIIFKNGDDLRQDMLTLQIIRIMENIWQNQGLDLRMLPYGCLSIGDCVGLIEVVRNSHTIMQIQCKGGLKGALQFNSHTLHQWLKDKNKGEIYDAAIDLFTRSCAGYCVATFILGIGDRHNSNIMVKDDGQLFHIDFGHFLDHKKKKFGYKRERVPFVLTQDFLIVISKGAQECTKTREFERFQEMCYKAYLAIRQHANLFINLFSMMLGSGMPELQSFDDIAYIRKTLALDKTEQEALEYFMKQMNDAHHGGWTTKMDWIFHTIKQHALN
Sequence of Cytochrome P450 3A4 (P08684 whole entry): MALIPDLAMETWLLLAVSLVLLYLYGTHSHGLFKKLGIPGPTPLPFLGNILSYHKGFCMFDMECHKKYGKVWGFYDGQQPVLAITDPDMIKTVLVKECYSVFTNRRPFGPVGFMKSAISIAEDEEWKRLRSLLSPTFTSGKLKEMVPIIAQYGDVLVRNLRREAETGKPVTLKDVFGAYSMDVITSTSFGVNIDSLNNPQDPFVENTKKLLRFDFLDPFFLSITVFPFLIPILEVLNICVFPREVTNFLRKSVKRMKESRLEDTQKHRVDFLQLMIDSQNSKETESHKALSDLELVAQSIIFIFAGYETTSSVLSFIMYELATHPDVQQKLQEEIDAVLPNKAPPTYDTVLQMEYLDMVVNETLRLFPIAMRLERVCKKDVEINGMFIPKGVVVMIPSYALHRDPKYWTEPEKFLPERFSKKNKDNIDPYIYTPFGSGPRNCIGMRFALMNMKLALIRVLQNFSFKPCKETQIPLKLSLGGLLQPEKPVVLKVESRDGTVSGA
Sequence of Cytochrome P450 2C9 (P11712 whole entry): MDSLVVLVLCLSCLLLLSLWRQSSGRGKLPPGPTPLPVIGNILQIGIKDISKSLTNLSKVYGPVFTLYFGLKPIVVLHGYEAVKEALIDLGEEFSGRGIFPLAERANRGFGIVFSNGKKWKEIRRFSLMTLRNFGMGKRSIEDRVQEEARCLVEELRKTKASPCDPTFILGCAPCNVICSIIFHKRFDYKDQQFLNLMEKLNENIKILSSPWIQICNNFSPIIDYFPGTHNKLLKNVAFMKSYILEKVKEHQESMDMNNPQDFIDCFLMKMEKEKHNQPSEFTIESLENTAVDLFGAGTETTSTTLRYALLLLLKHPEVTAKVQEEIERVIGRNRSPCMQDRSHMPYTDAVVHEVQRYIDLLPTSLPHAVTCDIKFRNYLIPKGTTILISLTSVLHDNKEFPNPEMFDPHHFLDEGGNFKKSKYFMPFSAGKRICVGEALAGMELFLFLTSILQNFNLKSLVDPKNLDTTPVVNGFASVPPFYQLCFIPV
Sequence of Cytochrome P450 2D6 (P10635 whole entry): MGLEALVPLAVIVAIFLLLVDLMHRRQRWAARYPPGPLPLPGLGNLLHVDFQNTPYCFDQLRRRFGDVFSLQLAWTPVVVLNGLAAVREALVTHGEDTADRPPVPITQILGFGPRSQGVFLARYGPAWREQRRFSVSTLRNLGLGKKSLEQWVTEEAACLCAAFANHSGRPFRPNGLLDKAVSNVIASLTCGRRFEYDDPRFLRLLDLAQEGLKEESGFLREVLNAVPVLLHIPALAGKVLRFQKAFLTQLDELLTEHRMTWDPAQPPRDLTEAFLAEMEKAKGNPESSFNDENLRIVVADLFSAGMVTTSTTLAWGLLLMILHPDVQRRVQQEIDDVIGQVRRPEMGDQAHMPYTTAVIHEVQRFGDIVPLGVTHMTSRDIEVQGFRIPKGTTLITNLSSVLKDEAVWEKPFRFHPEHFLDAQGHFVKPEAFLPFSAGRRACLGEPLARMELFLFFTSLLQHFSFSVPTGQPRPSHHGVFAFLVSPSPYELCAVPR

CNS(=O)(=O)c1ccc(C(=O)N2CCOc3ccc(-c4ccc5nc[nH]c5c4)cc3C2)cc1
INH (Cytochrome P450 2C9): 1.1 µM
INH (Cytochrome P450 2D6): 2.3 µM
INH (Cytochrome P450 3A4): 2.8 µM
INH (Cytochrome P450 2C8): 1.6 µM
Papp [1]: 4.2 ×10⁻⁶ cm/s
remaining at 0.5 h [2]: 64%
IC50 [3]: 812 nM
IC50 [4]: 451 nM
IC50 [5]: 1090 nM
IC50 [6]: 3.5 nM

O=C(c1ccc(C(=O)C(F)(F)F)cc1)N1CCOc2ccc(-c3ccc4cn[nH]c4c3)cc2C1
remaining at 0.5 h [2]: 60%
IC50 [4]: 674 nM
IC50 [5]: 259 nM
IC50 [6]: 3.5 nM

O=C(c1ccc(C(=O)C(F)(F)F)cc1)N1CCOc2ccc(-c3ccc4ccccc4c3)cc2C1
IC50 [5]: 1460 nM
IC50 [6]: 73.7 nM

O=C(c1ccc(C(=O)C(F)(F)F)cc1)N1CCOc2ccc(-c3ccccc3)cc2C1
IC50 [5]: 2310 nM
IC50 [6]: 119 nM

O=C(c1ccc(C(=O)C(F)(F)F)cc1)N1CCOc2ccc(-c3cn[nH]c3)cc2C1
remaining at 0.5 h [2]: 3%
IC50 [4]: 718 nM
IC50 [5]: 1050 nM
IC50 [6]: 29.7 nM

O=C(c1ccc(C(=O)C(F)(F)F)cc1)N1CCOc2ccc(-c3cccnc3)cc2C1
IC50 [5]: 1130 nM
IC50 [6]: 72.7 nM

CC(=O)c1ccc(C(=O)N2CCOc3ccc(-c4ccc5cnn(C)c5c4)cc3C2)cc1
IC50 [5]: 2450 nM
IC50 [6]: 342 nM

CS(=O)(=O)c1ccc(C(=O)N2CCOc3ccc(-c4ccc5nc[nH]c5c4)cc3C2)cc1
INH (Cytochrome P450 2C9): 3 µM
INH (Cytochrome P450 2D6): 8.1 µM
INH (Cytochrome P450 3A4): 3.8 µM
INH (Cytochrome P450 2C8): > 20 µM
concentration at 4 h [7]: 1000 nM
remaining at 0.5 h [2]: 82%
concentration at 1 h [8]: 7800 nM
IC50 [3]: 805 nM
IC50 [4]: 342 nM
IC50 [5]: 670 nM
IC50 [6]: 4.4 nM

O=C(c1ccccc1)N1CCOc2ccc(-c3cnc4ccccc4c3)cc2C1
IC50 [5]: 3130 nM
IC50 [6]: 200 nM

c1ccc2ncc(-c3ccc4c(c3)CNCCO4)cc2c1
IC50 [5]: > 10000 nM
IC50 [6]: > 10000 nM

NS(=O)(=O)c1ccc(C(=O)N2CCOc3ccc(-c4ccc5nc[nH]c5c4)cc3C2)cc1
INH (Cytochrome P450 2C9): 1.3 µM
INH (Cytochrome P450 2D6): 4.3 µM
INH (Cytochrome P450 3A4): 6.3 µM
INH (Cytochrome P450 2C8): 13.9 µM
Papp [1]: 4.2 ×10⁻⁶ cm/s
remaining at 0.5 h [2]: 64%
IC50 [3]: 1670 nM
IC50 [4]: 1800 nM
IC50 [5]: 763 nM
IC50 [6]: 2.9 nM

Cc1cc(C(=O)N2CCOc3ccc(-c4ccc5nc[nH]c5c4)cc3C2)ccc1S(C)(=O)=O
remaining at 0.5 h [2]: 68%
IC50 [3]: 1220 nM
IC50 [4]: 591 nM
IC50 [5]: 459 nM
IC50 [6]: 6.6 nM

O=C(c1ccc(C(=O)C(F)(F)F)cc1)N1CCOc2ccccc2C1
IC50 [5]: > 10000 nM
IC50 [6]: > 10000 nM

Cc1cc(S(C)(=O)=O)ccc1C(=O)N1CCOc2ccc(-c3ccc4nc[nH]c4c3)cc2C1
INH (Cytochrome P450 2C9): 2.9 µM
INH (Cytochrome P450 2D6): 9.3 µM
INH (Cytochrome P450 3A4): 4.1 µM
INH (Cytochrome P450 2C8): 5.4 µM
remaining at 0.5 h [2]: 51%
IC50 [3]: 1010 nM
IC50 [4]: 422 nM
IC50 [5]: > 3000 nM
IC50 [6]: 5.7 nM

CCc1cc(S(C)(=O)=O)ccc1C(=O)N1CCOc2ccc(-c3ccc4nc[nH]c4c3)cc2C1
INH (Cytochrome P450 2C9): 5.4 µM
INH (Cytochrome P450 2D6): > 20 µM
INH (Cytochrome P450 3A4): 2 µM
INH (Cytochrome P450 2C8): 5.6 µM
remaining at 0.5 h [2]: 50%
IC50 [3]: 689 nM
IC50 [4]: 233 nM
IC50 [5]: > 3000 nM
IC50 [6]: 5.2 nM

CS(=O)(=O)c1ccc(C(=O)N2CCOc3ccc(-c4ccc5nc[nH]c5c4)cc3C2)c(Cl)c1
INH (Cytochrome P450 2C9): 9 µM
INH (Cytochrome P450 2D6): 9.2 µM
INH (Cytochrome P450 3A4): 3.5 µM
INH (Cytochrome P450 2C8): 5.4 µM
remaining at 0.5 h [2]: 58%
IC50 [3]: 1060 nM
IC50 [4]: 337 nM
IC50 [5]: 705 nM
IC50 [6]: 23.2 nM

CCNc1cc(S(C)(=O)=O)ccc1C(=O)N1CCOc2ccc(-c3ccc4nc[nH]c4c3)cc2C1
IC50 [5]: > 3000 nM
IC50 [6]: 204 nM

CCS(=O)(=O)c1ccc(C(=O)N2CCOc3ccc(-c4ccc5nc[nH]c5c4)cc3C2)cc1
INH (Cytochrome P450 2C9): 1.7 µM
INH (Cytochrome P450 2D6): 3.3 µM
INH (Cytochrome P450 3A4): 2.2 µM
INH (Cytochrome P450 2C8): 5 µM
remaining at 0.5 h [2]: 72%
IC50 [3]: 1080 nM
IC50 [4]: 343 nM
IC50 [5]: 2170 nM
IC50 [6]: 3.6 nM

O=C(c1ccc(C(F)(F)F)cc1)N1CCOc2ccc(-c3ccc4nc[nH]c4c3)cc2C1
INH (Cytochrome P450 2C9): 1.6 µM
INH (Cytochrome P450 2D6): 3.1 µM
INH (Cytochrome P450 3A4): 1.9 µM
INH (Cytochrome P450 2C8): 3.6 µM
remaining at 0.5 h [2]: 74%
IC50 [3]: 680 nM
IC50 [4]: 306 nM
IC50 [5]: 1090 nM
IC50 [6]: 3.5 nM

Cc1c(C(=O)N2CCOc3ccc(-c4ccc5nc[nH]c5c4)cc3C2)ccc(S(C)(=O)=O)c1F
INH (Cytochrome P450 2C9): 6.4 µM
INH (Cytochrome P450 2D6): 9.6 µM
INH (Cytochrome P450 3A4): 3.4 µM
INH (Cytochrome P450 2C8): 3.4 µM
remaining at 0.5 h [2]: 94%
IC50 [3]: 437 nM
IC50 [4]: 329 nM
IC50 [5]: 2340 nM
IC50 [6]: 1.4 nM

O=C(c1ccc(C(=O)C(F)(F)F)cc1)N1CCOc2ccc(-c3cnc4ccccc4c3)cc2C1
solubility kinetic [9]: 40.1 µM (≈ 19.1 µg/mL)
Papp [1]: 1.69 ×10⁻⁶ cm/s
Ratio IC50 (Homo sapiens): 4
IC50 [5]: 398 nM
IC50 [6]: 95 nM

O=C(c1ccc(C(=O)C(F)(F)F)cc1)N1CCOc2ccc(-c3ccc4nc[nH]c4c3)cc2C1
INH (Cytochrome P450 2C9): 0.8 µM
INH (Cytochrome P450 2D6): 4 µM
INH (Cytochrome P450 3A4): 2.3 µM
INH (Cytochrome P450 2C8): 6.2 µM
concentration at 4 h [7]: 400 nM
solubility kinetic [9]: < 1 µM
Papp [1]: 0.98 ×10⁻⁶ cm/s
remaining at 0.5 h [2]: 49%
concentration at 1 h [8]: 1500 nM
IC50 [4]: 151 nM
IC50 [5]: 89 nM
IC50 [6]: 2.3 nM

CS(=O)(=O)c1ccc(C(=O)N2CCOc3ccc(-c4ccc(N)nc4)cc3C2)cc1
INH (Cytochrome P450 2C9): 18.8 µM
INH (Cytochrome P450 2D6): > 20 µM
INH (Cytochrome P450 3A4): > 20 µM
INH (Cytochrome P450 2C8): > 20 µM
remaining at 0.5 h [2]: 100%
IC50 [3]: 1970 nM
IC50 [4]: 1180 nM
IC50 [5]: 2900 nM
IC50 [6]: 13 nM

CC(=O)Nc1cccc(-c2ccc3c(c2)CN(C(=O)c2ccc(C(=O)C(F)(F)F)cc2)CCO3)c1
IC50 [5]: 238 nM
IC50 [6]: 115 nM

CC(=O)c1ccc(C(=O)N2CCOc3ccc(-c4ccc5cn[nH]c5c4)cc3C2)cc1
IC50 [5]: 1800 nM
IC50 [6]: 14 nM

CCc1c(C(=O)N2CCOc3ccc(-c4ccc5nc[nH]c5c4)cc3C2)ccc(S(C)(=O)=O)c1F
INH (Cytochrome P450 2C9): 2.2 µM
INH (Cytochrome P450 2D6): 11.5 µM
INH (Cytochrome P450 3A4): 2.6 µM
INH (Cytochrome P450 2C8): 3.1 µM
remaining at 0.5 h [2]: 59%
IC50 [3]: 277 nM
IC50 [4]: 152 nM
IC50 [5]: > 3000 nM
IC50 [6]: 2.9 nM

Cc1nc2ccc(-c3ccc4c(c3)CN(C(=O)c3ccc(C(=O)C(F)(F)F)cc3)CCO4)cc2[nH]1
concentration at 4 h [7]: 200 nM
remaining at 0.5 h [2]: 50%
concentration at 1 h [8]: 1000 nM
IC50 [4]: 239 nM
IC50 [5]: 89 nM
IC50 [6]: 0.5 nM

CS(=O)(=O)c1ccc(C(=O)N2CCOc3ccc(-c4ccc5nc[nH]c5c4)cc3C2)c(Br)c1
INH (Cytochrome P450 2C9): 4.2 µM
INH (Cytochrome P450 2D6): 9.2 µM
INH (Cytochrome P450 3A4): 3 µM
INH (Cytochrome P450 2C8): 3.4 µM
remaining at 0.5 h [2]: 45%
IC50 [3]: 453 nM
IC50 [4]: 343 nM
IC50 [5]: 693 nM
IC50 [6]: 5.2 nM

O=C(c1ccc(C(=O)C(F)(F)F)cc1)N1CCOc2ccc(-c3ccc4[nH]ncc4c3)cc2C1
remaining at 0.5 h [2]: 23%
IC50 [4]: 503 nM
IC50 [5]: 137 nM
IC50 [6]: 4.3 nM

CCCc1cc(S(C)(=O)=O)ccc1C(=O)N1CCOc2ccc(-c3ccc4nc[nH]c4c3)cc2C1
remaining at 0.5 h [2]: 87%
IC50 [3]: 3300 nM
IC50 [4]: 1180 nM
IC50 [5]: > 3000 nM
IC50 [6]: 28 nM
